The list is not random: actives were taken first. Their share in the collection is about 1.9%.
M4 antag: human M4 muscarinic receptor antagonists, primary screen, CHO cells, Fluo-8 calcium fluorescence. hit rate 0.73% among 360,000. CHO-hM4 cells, ACh EC80. Muscarinic acetylcholine receptor M4 (Homo sapiens), P08173. inhibition, % at 3 µM;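 active = inhibition above its plate's cutoff, the mean inhibition of sample wells plus 3 SD, cut at about 27% in these data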
CHRM4 agonist: human M4 muscarinic receptor agonists, primary screen, CHO-K1 cells, Fluo-8 calcium fluorescence | Muscarinic acetylcholine receptor M4 (Homo sapiens), P08173 | CHO-K1 hM4/Gqi5; vehicle 0%, full acetylcholine response 100% | activation, % at 3 µM | AID 624127, 2012 | hit rate 0.14% among 360,000;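 active = activation above the run mean over all test wells plus 3 SD, cut at about 32% in these data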;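 note: peak over basal fluorescence ratio per well then scaled between controls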
CHRM5 agonist: human M5 muscarinic receptor agonists, primary screen, CHO-K1 cells, Fluo-8 calcium fluorescence. Muscarinic acetylcholine receptor M5 (Homo sapiens), P08912. CHO-K1 hM5 cells; 0% DMSO wells, 100% maximal acetylcholine response. activation, % at 3 µM. hit rate 0.19% among 360,000;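 active = activation above the run's mean over test compounds plus 3 SD, cut at about 23% in these data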;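 note: signal is peak over basal fluorescence ratio across the kinetic read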
Target sequence (P08912 whole entry, looked up): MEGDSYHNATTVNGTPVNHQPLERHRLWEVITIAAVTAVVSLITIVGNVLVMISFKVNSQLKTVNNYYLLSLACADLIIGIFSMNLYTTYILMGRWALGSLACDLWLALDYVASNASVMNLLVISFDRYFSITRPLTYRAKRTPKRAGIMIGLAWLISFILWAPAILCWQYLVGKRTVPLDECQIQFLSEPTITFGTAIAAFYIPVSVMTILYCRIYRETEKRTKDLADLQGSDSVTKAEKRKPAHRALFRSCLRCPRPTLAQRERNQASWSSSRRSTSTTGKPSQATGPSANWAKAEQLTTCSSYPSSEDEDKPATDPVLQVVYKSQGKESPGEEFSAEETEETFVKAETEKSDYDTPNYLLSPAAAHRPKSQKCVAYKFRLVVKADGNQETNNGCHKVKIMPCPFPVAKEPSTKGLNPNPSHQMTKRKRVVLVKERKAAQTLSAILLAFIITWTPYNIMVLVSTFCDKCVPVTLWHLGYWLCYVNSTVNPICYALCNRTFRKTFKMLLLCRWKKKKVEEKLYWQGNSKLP
CHRM5 PAM: human M5 muscarinic receptor positive allosteric modulators, primary screen, CHO-K1 cells, Fluo-8 calcium fluorescence; Muscarinic acetylcholine receptor M5 (Homo sapiens), P08912; CHO-K1 hM5, ACh EC20 PAM; 0% = ACh EC20, 100% = ACh EC100; activation, % at 3 µM; hit rate 0.3% among 360,000;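 active = activation above the run cutoff, the mean activation of all test compounds plus 3 SD, cut at about 18% in these data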
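Test system: CHO-K1 hM5 cells / Doses: single-point, 3 µM nominal / Times: Post-acetylcholine fluorescence recording 140 s / Technique: Fluo-8 calcium fluorescence / Measure: Max/basal fluorescence ratio as % of EC20–EC100 ACh window / Benchmarks: low control EC20 acetylcholine (0%), high control EC100 acetylcholine (100%) / Replicates: one well per compound, no replicates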
CHRM4 PAM: human M4 muscarinic receptor positive allosteric modulators, primary screen, CHO-K1 cells, Fluo-8 calcium fluorescence | Muscarinic acetylcholine receptor M4 (Homo sapiens), P08173 | CHO-K1 hM4/Gqi5, ACh EC20; 0% = ACh EC20, 100% = maximal ACh | activation, % at 3 µM | hit rate 0.4% among 360,000 | AID 624126, 2012;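 active = activation above its plate's cutoff, the mean activation of sample wells plus 3 SD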
CHRM5 antagonist: human M5 muscarinic receptor antagonists, primary screen, CHO cells, Fluo-8 calcium fluorescence; Muscarinic acetylcholine receptor M5 (Homo sapiens), P08912; CHO-hM5 cells, ACh EC80; inhibition, % at 3 µM; hit rate 0.59% among 360,000; AID 624040, 2012;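 active = inhibition above a per-plate cutoff, the mean of that plate's test compounds plus 3 SD, cut at about 27% in these data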
Numbers stand for hits; 0 = inactive; ! = not confirmed by another sample.

SMILES	M4 antag	CHRM4 agonist	CHRM5 agonist	CHRM5 PAM	CHRM4 PAM	CHRM5 antagonist
CC(=O)Nc1ccc(-c2ccnc3c2CC(C(=O)Nc2cccc(OC(F)(F)F)c2)O3)cc1 (stereo unspecified)	0	0	0	0	0	0
CS(=O)(=O)Nc1ccccc1-c1ccc2nccn2c1	0	0	0	0	0	0
c1ccc(CNc2ncnc3c2cnn3Cc2ccccc2)cc1	0	0	27.7	0	0	0
CC(C)C[C@H]1COc2cccc(N3CCC[C@H]3CO)c2S(=O)(=O)N1	0	0	0	0	0	0
Cc1ccc(N(C(=O)CNC(=O)c2ccco2)C(C(=O)NC2CCCC2)c2cccnc2)cc1F (stereo unspecified)	0	0	0	0	0	0
N=C(N)c1ccc(OCCCCCOc2ccc(C(=N)N)cc2)cc1	30.7	0	0	0	0	0
CN(C)CCOC1c2ccccc2CSc2ccccc21 (stereo unspecified)	97.8	0	0	0	0	99.2
CC1CCN(CCNC(=O)c2ccc3c(=O)n(Cc4ccc(Cl)cc4)c(=S)[nH]c3c2)CC1	29	59	0	0	0	0
CCCC(=O)Nc1cc(Cl)ccc1C	0	0	0	0	0	0
CC1CCCCN1C/C=C/c1ccccc1[N+](=O)[O-] (stereo unspecified)	34	0	0	0	0	0
CC(C)C[C@@]12C(=O)N(c3cccc(Cl)c3)C(=O)N1[C@H](c1ccc(Br)cc1)[C@@H]1C(=O)N(C(C)(C)C)C(=O)[C@@H]12	0	0	0	0	0	0
CN1C2CCC1CC(OC(=O)c1c[nH]c3ccccc13)C2 (stereo unspecified)	0	0	0	0	0	0
O=C(COC(=O)C1CCC(=O)N1)Nc1ccc(Oc2ccccc2)cc1 (stereo unspecified)	0	0	0	0	0	0
CCc1ccc(NC(=O)Cn2cc([N+](=O)[O-])nc2C)cc1	0	0	0	21	0	0
CNC(C)C(=O)NC(C(=O)N1CCCC1C(=O)Nc1ccc2ncccc2c1)C(C)C (stereo unspecified)	0	0	0	0	29	0
O=C1CNC(=O)c2cc(Cl)ccc2N1	0	0	0	0	0	0
CN(Cc1cn(Cc2ccccc2)nn1)C1CN(Cc2cn(Cc3ccccc3)nn2)S(=O)(=O)C1 (stereo unspecified)	0	0	0	0	0	0
CCCn1cc(SCC(=O)Nc2ccc3c(c2)OCO3)c2ccccc21	0	0	28.5	0	0	0
COc1ccc(C(=O)O/N=C2\CCS(=O)(=O)c3sccc32)cc1	0	0	0	0	0	35.9
Cc1ccc2nc(SC(C)C(=O)N3CCOCC3)[nH]c2c1 (stereo unspecified)	0	0	0	0	31	0
CC(NC(=O)COc1ccccc1)C(=O)N1CCN(c2ccccc2)CC1 (stereo unspecified)	0	0	0	0	0	0
O=C(NCc1ccc2c(c1)OCO2)C(=O)NCC1OCCN1S(=O)(=O)c1ccccc1 (stereo unspecified)	0	0	0	0	0	0
FC(F)(F)c1cccc(NC(=S)NCC2COc3ccccc3O2)c1 (stereo unspecified)	0	0	0	0	0	32
Cc1cc(C(=O)COC(=O)Cc2ccc(Cl)cc2)c(C)n1C	0	0	0	0	0	0
Cc1ccccc1NC(=O)CCC(=O)N/N=C/c1ccc(F)cc1	0	0	0	0	24.9	0
SMILES	M4 antag	CHRM4 agonist	CHRM5 agonist	CHRM5 PAM	CHRM4 PAM	CHRM5 antagonist
CCOC(=O)c1sc(=S)n(-c2ccccc2)c1C	0	0	0	0	0	0
O=C(OCC(=O)C12CC3CC(CC(C3)C1)C2)c1cnccn1	0	0	0	0	0	0
CCN1CCN(CCn2c(=S)[nH]c3ccccc3c2=O)CC1	0	0	0	0	0	73.2
CC1CCN(c2ccccc2NC(=O)c2ccc(C#N)cc2F)CC1	0	0	0	0	23.2	0
Cc1ccccc1CS(=O)(=O)c1nnc([C@H](Cc2ccccc2)NC(=O)OC(C)(C)C)o1	78.8	0	0	0	0	0
Cc1ccc(O)c(NC(=S)NC(=O)Cc2ccc(Cl)cc2)c1	100	140	61	0	0	81
COc1ccccc1-n1cnc2cc(NCc3ccccn3)ccc21	42	0	0	0	0	0
c1cc2c3c(cccc3c1)C(N1CCOCC1)=N2	0	0	0	0	0	0
CN1CCN(Cc2nc3ccccc3c(=O)n2Cc2nc(-c3ccc4ccccc4c3)cs2)CC1	0	0	0	0	21.7!	0
O=C(N/N=C/c1ccc(N2CCOCC2)c([N+](=O)[O-])c1)c1ccc(F)cc1	0	0	0	0	0	0
COC(=O)c1cccc(N2C(=O)C[C@](Sc3ccc(C)cc3)(C(=O)OC)[C@H]2c2ccccc2)c1	27	0	0	0	0	0
CC(C)Nc1nc(NCCN2CCNC2=O)c2sccc2n1	0	0	0	0	0	0
CN(Cc1nc2ccccc2n1C)S(=O)(=O)c1ccc(Cl)cc1	0	0	0	0	25	0
Cc1cc(C(=O)NCCc2ccc(S(N)(=O)=O)cc2)no1	0	0	0	18.3	0	0
CC(C)C(N)c1csc(Nc2ccc(C(=O)c3ccccc3)cc2)n1 (stereo unspecified)	0	0	0	0	0	0
COC(=O)c1cc(CNC(=O)c2ccccc2OCc2c(C)noc2C)ccc1OC	0	0	0	0	18.0	0
CCc1nc2ccc(C(=O)NCc3ccccc3OC)cn2c1N(C)Cc1ccc(OC)cc1	0	0	0	0	0	0
O=c1c(O)c(-c2ccc(O)c(O)c2)oc2cc(O)cc(O)c12	0	0	0	20.6	0	0
c1ccc2c(c1)nc1n2CC2CON(C3CCCCC3)C12 (stereo unspecified)	0	0	0	0	25	0
CCN(CC)CCCN(C(=O)c1cccs1)c1nc(-c2ccc(OC)cc2)cs1	0	0	0	0	0	0
CNS(=O)(=O)c1ccc(NC(=O)c2ccccn2)cc1	0	0	0	0	28	0
O=c1cc2c(nn1Cc1cccc(Cl)c1)-c1ccccc1CC2	0	0	0	0	0	0
COc1cc(CNc2ncnc3c2ncn3[C@H]2CN(Cc3cc(OC)c(OC)c(OC)c3)C[C@@H](CO)O2)cc(OC)c1OC	0	0	0	0	22	0
O=C(Cc1ccc(Cl)cc1Cl)Nc1ccncc1Cl	0	0	0	0	0	30.1
Cc1cc(C(=O)COc2cccnc2[N+](=O)[O-])c(C)n1Cc1cccs1	0	0	0	0	0	0
Cc1cc(N2CCN(C(C(=O)NC3CCCC3)c3ccc(F)cc3)CC2)c2ccccc2n1 (stereo unspecified)	0	0	0	0	0	0

Screening results (PubChem)
